{"data": "Results gathered from unrelated publications", "effect on": "parasite growth", "note": "Each line is one published result; the experiments were not run side by side."}
{"Compound": "C=C1CC[C@@H]2[C@](C)(CCC[C@]2(C)C(=O)O)[C@H]1CC/C(C)=C/C(=O)O", "organism": "Leishmania amazonensis", "time": "72 h", "notes": "promastigote", "IC50": "28 µg/mL"}
{"Compound": "CCCCCCCCc1nc2ncccn2c1NC(C)(C)CC(C)(C)C", "organism": "Leishmania amazonensis", "method": "MTT", "time": "72 h", "notes": "promastigote", "IC50": "40.6 µM"}
{"Compound": "COc1ccc([S+]([O-])c2ccc(C)cc2)c(OC)c1OC (stereo not drawn)", "organism": "Leishmania braziliensis", "method": "MTT", "time": "24 h", "notes": "promastigote", "IC50": "67.2 µM"}
{"Compound": "COc1cc(O)c(CC=C(C)C)c(O)c1C(=O)/C=C/c1ccc(O)cc1", "organism": "Leishmania amazonensis", "method": "MTT", "time": "72 h", "notes": "promastigote", "IC50": "47.2 µM"}
{"Compound": "CC(C)(C)CC(C)(C)Nc1c(-c2cccnc2)nc2ncccn12", "organism": "Leishmania amazonensis", "method": "MTT", "time": "72 h", "notes": "promastigote", "IC50": "> 100 µM"}
{"Compound": "Oc1ccc(/C=C/c2cc(O)cc(O)c2)cc1", "organism": "Leishmania amazonensis", "method": "imaging", "time": "48 h", "notes": "intracellular, amastigote", "IC50": "14 µM"}
{"Compound": "COc1ccc(Sc2ccccc2)c(OC)c1OC", "organism": "Leishmania braziliensis", "method": "MTT", "notes": "promastigote", "IC50": "14 µM"}
{"Compound": "CC(C)(C)CC(C)(C)Nc1c(-c2ccccc2)nc2ncccn12", "organism": "Leishmania amazonensis", "method": "MTT", "time": "72 h", "notes": "promastigote", "IC50": "50.3 µM"}
{"Compound": "C=C1CC[C@@H]2[C@](C)(CCC[C@@]2(C)C(=O)O)[C@H]1CC[C@H](C)CC(=O)O", "organism": "Leishmania amazonensis", "time": "72 h", "notes": "promastigote", "IC50": "70 µg/mL"}
{"Compound": "COc1ccc([S+]([O-])c2ccc(OC)c(OC)c2OC)cc1 (stereo not drawn)", "organism": "Leishmania braziliensis", "method": "MTT", "time": "24 h", "notes": "promastigote", "IC50": "15.2 µM"}
{"Compound": "CC(C)(C)CC(C)(C)Nc1c(-c2cccc([N+](=O)[O-])c2)nc2ncccn12", "organism": "Leishmania amazonensis", "method": "MTT", "time": "72 h", "notes": "promastigote", "IC50": "> 100 µM"}
{"Compound": "C=C1C[C@@]23CC[C@H]4[C@@](C)(CCC[C@@]4(C)C(=O)O)[C@@H]2CC[C@@H]1C3", "organism": "Leishmania amazonensis", "time": "72 h", "notes": "promastigote", "IC50": "28 µg/mL"}
